The molecules below were run against Human immunodeficiency virus type 1 protease (Human immunodeficiency virus 1) (UniProt Q72874) (assay: Inhibition of HIV-1 Protease). Settings: concentration not given here.
Design: concentration or dose not given beside the values
In short: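 Continuous fluorometric cleavage of 2-(aminobenzoyl)-Thr-Ile-Nle-Phe(p-NO2)-Gln-ArgNH2 (Km = 37 μM); IC50 determined, with MVT-101 (Ac-Thr-Ile-Nle[CH2NH]Nle-Gln-ArgNH2) as positive control.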

| Structure (SMILES) | inhibition |
| --- | --- |
| CNC(=O)N(CC(C)C)C[C@H](O)[C@H](Cc1ccccc1)NC(=O)[C@H](CC(N)=O)NC(=O)OCc1ccccc1 | < 50% |
| CCCCNC(=O)N(C)C[C@@H](O)[C@H](Cc1ccccc1)NC(=O)[C@H](CC(N)=O)NC(=O)OCc1ccccc1 | < 50% |
| CCCCNC(=O)N(CC(C)C)C[C@H](O)[C@H](Cc1ccccc1)NC(=O)[C@H](CC(N)=O)NC(=O)OCc1ccccc1 | < 50% |
| CCCCNC(=O)N(C)C[C@H](O)[C@H](Cc1ccccc1)NC(=O)[C@H](CC(N)=O)NC(=O)OCc1ccccc1 | < 50% |
| CNC(=O)N(C)C[C@H](O)[C@H](Cc1ccccc1)NC(=O)[C@H](CC(N)=O)NC(=O)OCc1ccccc1 | < 50% |
| CNC(=O)N(C)C[C@@H](O)[C@H](Cc1ccccc1)NC(=O)[C@H](CC(N)=O)NC(=O)OCc1ccccc1 | < 50% |

What follows are molecules tested against T1, Human immunodeficiency virus type 1 protease (Human immunodeficiency virus 1, UniProt Q72874) (assay: Compounds were tested for their concentration to inhibit the HIV-1 Protease). Settings: not given.
In short: (§1)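 Continuous fluorometric HIV-1 protease assay. Substrate 2-(aminobenzoyl)-Thr-Ile-Nle-Phe(p-NO₂)-Gln-ArgNH₂ (Km = 37 μM). MVT-101 (Ac-Thr-Ile-Nle[CH₂NH]Nle-Gln-ArgNH₂) served as positive control. IC₅₀ values were determined from inhibition of substrate cleavage; compounds giving under 50% inhibition at 10 μM were flagged.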

| Structure (SMILES) | IC50 |
| --- | --- |
| CNC(=O)N(CC(C)C)C[C@@H](O)[C@H](Cc1ccccc1)NC(=O)[C@H](CC(N)=O)NC(=O)OCc1ccccc1 | 1.5 µM |

The molecules below were run on CEM (Homo sapiens) (assay: Toxic dose required for 50% in uninfected cells). Settings: not given.

| Structure (SMILES) | TD50 |
| --- | --- |
| CC(C)(C)NC(=O)N(Cc1ccncc1)C[C@@H](O)[C@H](Cc1ccccc1)NC(=O)[C@H](CC(N)=O)NC(=O)c1ccc2ccccc2n1 | 300 µM |
| CC(C)CCN(C[C@@H](O)[C@H](Cc1ccccc1)NC(=O)[C@H](CC(N)=O)NC(=O)c1ccc2ccccc2n1)C(=O)NC(C)(C)C | 50 µM |
| CC(C)CN(C[C@@H](O)[C@H](Cc1ccccc1)NC(=O)[C@H](CC(N)=O)NC(=O)c1ccc2ccccc2n1)C(=O)NC(C)(C)C [TELINAVIR] | 50 µM |
| CC(C)(C)NC(=O)N(Cc1ccccc1)C[C@@H](O)[C@H](Cc1ccccc1)NC(=O)[C@H](CC(N)=O)NC(=O)c1ccc2ccccc2n1 | 700 µM |

Each molecule was assayed against T1, Human immunodeficiency virus type 1 protease (assay: Inhibition of HIV-1 Protease.). Settings: not given.
In short: as §1

| Structure (SMILES) | IC50 |
| --- | --- |
| CCCCNC(=O)N(CC(C)C)C[C@@H](O)[C@H](Cc1ccccc1)NC(=O)[C@H](CC(N)=O)NC(=O)OCc1ccccc1 | 0.94 µM |
| CC(C)CN(C[C@@H](O)[C@H](Cc1ccccc1)NC(=O)[C@H](CC(N)=O)NC(=O)OCc1ccccc1)C(=O)NC(C)C | 0.26 µM |
| C[C@H](c1ccccc1)N(C[C@@H](O)[C@H](Cc1ccccc1)NC(=O)[C@H](CC(N)=O)NC(=O)OCc1ccccc1)C(=O)NC(C)(C)C | 6.5 µM |
| CC(C)(C)NC(=O)N(Cc1ccncc1)C[C@@H](O)[C@H](Cc1ccccc1)NC(=O)[C@H](CC(N)=O)NC(=O)OCc1ccccc1 | 0.105 µM |
| CC(C)(C)NC(=O)N(Cc1ccccc1)C[C@@H](O)[C@H](Cc1ccccc1)NC(=O)[C@H](CC(N)=O)NC(=O)OCc1ccccc1 | 0.019 µM |
| CC(C)CCN(C[C@@H](O)[C@H](Cc1ccccc1)NC(=O)[C@H](CC(N)=O)NC(=O)OCc1ccccc1)C(=O)NC(C)(C)C | 0.013 µM |
| CC(C)CN(C[C@H](O)[C@H](Cc1ccccc1)NC(=O)[C@H](CC(N)=O)NC(=O)c1ccc2ccccc2n1)C(=O)NC(C)(C)C | 10 µM |
| CC(C)(C)NC(=O)N(Cc1ccncc1)C[C@@H](O)[C@H](Cc1ccccc1)NC(=O)[C@H](CC(N)=O)NC(=O)c1ccc2ccccc2n1 | 0.019 µM |
| CC(C)CN(C[C@@H](O)[C@H](Cc1ccccc1)NC(=O)[C@H](CC(N)=O)NC(=O)OCc1ccccc1)C(=O)NC(C)(C)C | 0.035 µM |
| CC(C)CCN(C[C@@H](O)[C@H](Cc1ccccc1)NC(=O)[C@H](CC(N)=O)NC(=O)c1ccc2ccccc2n1)C(=O)NC(C)(C)C | 0.003 µM |
| CCNC(=O)N(CC(C)C)C[C@@H](O)[C@H](Cc1ccccc1)NC(=O)[C@H](CC(N)=O)NC(=O)OCc1ccccc1 | 0.33 µM |
| CC(C)(C)NC(=O)N(CC1CCCCC1)C[C@@H](O)[C@H](Cc1ccccc1)NC(=O)[C@H](CC(N)=O)NC(=O)c1ccc2ccccc2n1 | 0.005 µM |
| CCCNC(=O)N(CC(C)C)C[C@@H](O)[C@H](Cc1ccccc1)NC(=O)[C@H](CC(N)=O)NC(=O)OCc1ccccc1 | 0.518 µM |
| CC(C)(C)NC(=O)N(CC1CCCCC1)C[C@@H](O)[C@H](Cc1ccccc1)NC(=O)[C@H](CC(N)=O)NC(=O)OCc1ccccc1 | 0.029 µM |
| CC(C)CN(C[C@@H](O)[C@H](Cc1ccccc1)NC(=O)[C@H](CC(N)=O)NC(=O)c1ccc2ccccc2n1)C(=O)NC(C)(C)C [TELINAVIR] | 0.006 µM |
| CC(C)(C)NC(=O)N(Cc1ccccc1)C[C@@H](O)[C@H](Cc1ccccc1)NC(=O)[C@H](CC(N)=O)NC(=O)c1ccc2ccccc2n1 | 0.003 µM |
| CC(C)CN(C[C@H](O)[C@H](Cc1ccccc1)NC(=O)[C@H](CC(N)=O)NC(=O)OCc1ccccc1)C(=O)NC(C)(C)C | 54 µM |
| CCCCNC(=O)N(CC(C)C)C[C@@H](O)[C@H](Cc1ccccc1)NC(=O)[C@H](CC(N)=O)NC(=O)c1ccc2ccccc2n1 | 0.126 µM |
| C[C@@H](c1ccccc1)N(C[C@@H](O)[C@H](Cc1ccccc1)NC(=O)[C@H](CC(N)=O)NC(=O)OCc1ccccc1)C(=O)NC(C)(C)C | 5.1 µM |
| CCCC[C@@H](CN[C@@H](CCCC)C(=O)N[C@@H](CCC(N)=O)C(=O)N[C@@H](CCCNC(=N)N)C(N)=O)NC(=O)[C@@H](NC(=O)[C@@H](NC(C)=O)[C@@H](C)O)[C@@H](C)CC | 1.9 µM |
